The source made the active and inactive calls. The rule behind the calls is not given here.
Columns and labels:
A549 [1] = experiment: Induction of p53 level in human A549 cells at 100 uM after 12 hrs by ELISA; format: functional, cell-based
Procedure, shortened: (§1)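 p53, p21/WAF1 and p27kip1 in A549 lysates by sandwich ELISA after 1, 10 or 100 µM for 6-24 h. Lysate incubated 2 h for p53 and p27kip1, 1 h for p21, at room temperature. HRP-streptavidin and TMB used, absorbance read at 450 nm, values from standard curves. Three experiments, mean ± SE.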

A549 [2] = experiment: Induction of apoptosis in human A549 cells assessed as apoptotic nucleosome at 100 uM after 24 hrs; format: functional
Procedure, shortened: (§2)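 Apoptosis by cytoplasmic mono- and oligonucleosomes (nucleosome ELISA): A549 cells given 1, 10 or 100 µM for 6, 12, 18 or 24 h and lysed, then lysate assayed photometrically. Expressed relative to control; three experiments, mean ± SE, ANOVA with Dunnett's test.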

A549 [3] = experiment: Cytotoxicity against human A549 cells after 24 hrs by MTT assay; format: functional, cell-based; conditions: A549, 24 h
A549 [4] = experiment: Cell cycle arrest in human A549 cells assessed as accumulation at G1 phase at 50 uM after 24 hrs; format: functional
Procedure, shortened: (§3)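 Flow cytometry of cell cycle: A549 (5 × 10^5 per 60 mm dish) treated next day with 50 or 100 µM for 24, 48 or 72 h. Adherent and floating cells pooled, fixed in PBS-MeOH 1:2 at 4 °C for at least 18 h, then stained 30 min in the dark with PI 50 µg/mL plus RNase A 50 µg/mL. Sub-G1 taken as the subdiploid fraction; at least three runs.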

A549 [5] = experiment: Increase in Bax level in human A549 cells after 6 hrs by ELISA; format: functional, cell-based
Procedure, shortened: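 Bax and Bcl-2 in A549 lysates by sandwich ELISA after 1, 10 or 100 µM for 6-24 h. Lysate incubated 1 h at room temperature, HRP-streptavidin and TMB used, absorbance read at 450 nm. Levels interpolated from protein standard curves and compared with vehicle; three experiments, mean ± SE, ANOVA with Dunnett's test.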

A549 [6] = experiment: Induction of apoptosis in human A549 cells assessed as caspase 3 activation at 100 uM; format: functional, cell-based
Procedure, shortened: (§4)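 Caspase-9 and caspase-3 activity: A549 cells given 100 µM for 6-24 h and lysed on ice 1 h. 80 µg lysate incubated with substrate at pH 7.2, 37 °C, 1 h in the dark. Caspase-9 read colorimetrically at 405 nm and caspase-3 with AFC substrate, ex 400 / em 520 nm. Reported as percent change versus the 0 h group.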

A549 [7] = experiment: Cell cycle arrest in human A549 cells assessed as accumulation at S phase at 50 uM after 72 hrs; format: functional; procedure, shortened: as §3
A549 [8] = experiment: Antiproliferative activity against human A549 cells at 100 uM after 72 hrs by MTT assay; format: functional; conditions: A549, 72 h, values are per cent of control
Procedure, shortened: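 MTT proliferation: A549 grown in medium with 10% FBS to 70-80% confluence, then exposed to compound for 24, 48 or 72 h. MTT added for 3 h at 37 °C, formazan dissolved in 2-propanol, OD 570 nm with 650 nm reference. Expressed as percent of control at 24 h; mean ± SE.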

A549 [9] = experiment: Cell cycle arrest in human A549 cells assessed as accumulation at G1 phase at 50 uM after 48 hrs; format: functional; procedure, shortened: as §3
A549 [10] = experiment: Cell cycle arrest in human A549 cells assessed as accumulation at G1 phase at 100 uM after 72 hrs; format: functional; procedure, shortened: as §3
A549 [11] = experiment: Induction of apoptosis in human A549 cells assessed as DNA fragmentation after 12 hrs; format: functional, cell-based; procedure, shortened: as §2
A549 [12] = experiment: Cell cycle arrest in human A549 cells assessed as accumulation at G2/M phase at 50 uM after 72 hrs; format: functional; procedure, shortened: as §3
A549 [13] = experiment: Cell cycle arrest in human A549 cells assessed as accumulation at G2/M phase at 50 uM after 48 hrs; format: functional; procedure, shortened: as §3
A549 [14] = experiment: Reversal of antiproliferative activity against human A549 cells in presence of nitro-L-arginine methyl ester; format: functional, cell-based
Procedure, shortened: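 ROS-dependence of growth inhibition: A549 cells pretreated with NAC (10 mM) or L-NAME (100 µM) for 2 h, then 100 µM compound for 24 h. Proliferation read by MTT assay at OD 570 nm.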

A549 [15] = experiment: Cell cycle arrest in human A549 cells assessed as accumulation at G1 phase at 100 uM after 24 hrs; format: functional; procedure, shortened: as §3
A549 [16] = experiment: Cytotoxicity against human A549 cells after 24 hrs by TB dye exclusion assay; format: functional, cell-based; conditions: A549, 24 h
A549 [17] = experiment: Induction of apoptosis in human A549 cells assessed as caspase 9 activation at 100 uM; format: functional, cell-based; procedure, shortened: as §4
A549 [18] = experiment: Induction of apoptosis in human A549 cells assessed as PARP cleavage at 100 uM; format: functional, cell-based
A549 [19] = experiment: Reversal of inhibition of migration in human A549 cells at 10 uM in presence of N-acetyl-l-cysteine; format: functional, cell-based
Procedure, shortened: (§5)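 Transwell migration with 8 µm inserts, or Matrigel-coated inserts for invasion: 5 × 10^4 A549 cells in serum-free medium placed in the upper chamber over medium with 10% FBS, 24 h at 37 °C, 5% CO2. Migrated cells stained, dye extracted and read at 560 nm. Reported as percent of control; compound tested at 1 and 10 µM, with NAC pretreatment in reversal tests.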

A549 [20] = experiment: Induction of p27kip1 level in human A549 cells at 100 uM after 18 hrs by ELISA; format: functional, cell-based; procedure, shortened: as §1
A549 [21] = experiment: Cell cycle arrest in human A549 cells assessed as accumulation at G1 phase at 50 uM after 72 hrs; format: functional; procedure, shortened: as §3
A549 [22] = experiment: Cell cycle arrest in human A549 cells assessed as accumulation at S phase at 100 uM after 48 hrs; format: functional; procedure, shortened: as §3
A549 [23] = experiment: Induction of apoptosis in human A549 cells assessed as apoptotic nucleosome at 100 uM after 6 hrs; format: functional; procedure, shortened: as §2
A549 [24] = experiment: Cell cycle arrest in human A549 cells assessed as accumulation at subG1 phase at 100 uM after 24 hrs; format: functional; procedure, shortened: as §3
A549 [25] = experiment: Induction of p21/WAF1 protein level in human A549 cells at 100 uM after 18 hrs by ELISA; format: functional, cell-based; procedure, shortened: as §1
A549 [26] = experiment: Reversal of inhibition of invasion in human A549 cells at 10 uM in presence of N-acetyl-l-cysteine; format: functional, cell-based; procedure, shortened: as §5
A549 [27] = experiment: Cell cycle arrest in human A549 cells assessed as accumulation at subG1 phase at 50 uM after 24 hrs; format: functional; procedure, shortened: as §3

**Q.** For C=C1OC(=O)/C(=C/CCCCCCCCCCCCC)[C@@H]1O [ISOOBTUSILACTONE A], which Activity (A549 [1]) is on record?
**A.** Active

**Q.** And the Activity (A549 [2])?
**A.** 25

**Q.** And the IC50 (A549 [3])?
**A.** 5.13 µM

**Q.** What about the Activity (A549 [4]) of the same compound?
**A.** 51.93%

**Q.** What about the Activity (A549 [5]) of the same compound?
**A.** Active

**Q.** What about the Activity (A549 [6]) of the same compound?
**A.** Active

**Q.** What about the Activity (A549 [7]) of the same compound?
**A.** 47.74%

**Q.** And the growth, % of control at 100 µM (A549 [8])?
**A.** 2.75%

**Q.** And the Activity (A549 [9])?
**A.** 37.37%

**Q.** And the Activity (A549 [10])?
**A.** 41.73%

**Q.** And the Activity (A549 [11])?
**A.** Active

**Q.** What about the Activity (A549 [12]) of the same compound?
**A.** 13.64%

**Q.** What about the Activity (A549 [13]) of the same compound?
**A.** 15.91%

**Q.** What about the Activity (A549 [14]) of the same compound?
**A.** Active

**Q.** What about the Activity (A549 [15]) of the same compound?
**A.** 42.88%

**Q.** And the IC50 (A549 [16])?
**A.** 4.17 µM

**Q.** And the Activity (A549 [17])?
**A.** Active

**Q.** What about the Activity (A549 [18]) of the same compound?
**A.** Active

**Q.** What about the Activity (A549 [19]) of the same compound?
**A.** Active

**Q.** And the Activity (A549 [20])?
**A.** Active

**Q.** What about the Activity (A549 [21]) of the same compound?
**A.** 38.62%

**Q.** What about the Activity (A549 [22]) of the same compound?
**A.** 41.33%

**Q.** And the Activity (A549 [23])?
**A.** 4.5

**Q.** And the Activity (A549 [24])?
**A.** 25.63%

**Q.** What about the Activity (A549 [25]) of the same compound?
**A.** Active

**Q.** And the Activity (A549 [26])?
**A.** Active

**Q.** And the Activity (A549 [27])?
**A.** 16.69%

— ChEMBL document CHEMBL1157401, “Anticancer activity of isoobtusilactone A from Cinnamomum kotoense: involvement of apoptosis, cell-cycle dysregulation, mitochondria regulation, and reactive oxygen species” (J Nat Prod, 2008)
